In ChEMBL document CHEMBL3045213, “Antifungal activity of thiophenes from Echinops ritro” (J Agric Food Chem, 2006):
Active and inactive are the calls of the source. No cut-off for these calls is given here.

Tests used:
[1] = test system: Fusarium oxysporum; experiment: Growth inhibition of Fusarium oxysporum at 0.3 to 30 uM after 48 hr by 96-well microtiter based microdilution method; type: functional, organism-based
Summary of the method: (§1)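 Conidia from 7-10-day-old PDA cultures adjusted photometrically (%T at 625 nm) to 1.0 × 10^6 conidia/mL. Compounds dissolved in 95% ethanol at 12 mM (stock) and diluted 1:4 with MOPS-buffered RPMI. Final concentrations were 0.3, 3.0, 30.0 µM in 96-well plates. Incubated at 24 °C with a 12-h photoperiod. Growth was read as absorbance at 620 nm at 48 h. Percent inhibition was pooled from two experiments replicated in time. Controls were broth+inoculum and solvent+broth wells.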

[2] = test system: Colletotrichum gloeosporioides; experiment: Growth inhibition of Colletotrichum gloeosporioides at 0.3 to 30 uM after 48 hr by 96-well microtiter based microdilution method; type: functional, organism-based; summary of the method: as §1
[3] = test system: Phomopsis viticola; experiment: Antifungal activity against Phomopsis viticola after 72 hr by 96-well microtiter based microdilution method
[4] = test system: Botrytis cinerea; experiment: Antifungal activity against Botryotinia fuckeliana after 48 hr by 96-well microtiter based microdilution method; type: functional, organism-based
Summary of the method: (§2)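 Conidia from 7–10-day PDA cultures (24 °C, 12-h photoperiod) were counted photometrically from %T at 625 nm. Compounds were taken from 12 mM stocks in 95% ethanol, diluted 1:4 in MOPS-buffered RPMI, and tested at six final concentrations (1.55–50.0 µM) with incubation under the same growth conditions.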

[5] = test system: Colletotrichum gloeosporioides; experiment: Growth inhibition of Colletotrichum gloeosporioides at 3 uM after 48 hr by 96-well microtiter based microdilution method; type: functional; conditions: read-out: GI
Summary of the method: (§3)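 Three-point broth microdilution used final concentrations of 0.3, 3.0 and 30.0 µM, diluted from 12 mM ethanol stocks into MOPS-buffered RPMI. Conidial inoculum was counted photometrically at 625 nm and incubated at 24 °C with a 12-h photoperiod. A620 was read at 48 h and converted to percent growth inhibition. Controls were inoculated broth wells and solvent wells without inoculum.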

[6] = test system: Fusarium oxysporum; experiment: Antifungal activity against Fusarium oxysporum after 48 hr by 96-well microtiter based microdilution method; type: functional, organism-based; summary of the method: as §2
[7] = test system: Fusarium oxysporum; experiment: Growth inhibition of Fusarium oxysporum at 0.3 uM after 48 hr by 96-well microtiter based microdilution method; type: functional; conditions: read-out: GI
Summary of the method: (§4)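 F. oxysporum conidia (photometric count, %T 625 nm) were tested in MOPS-buffered RPMI broth microdilution at final concentrations of 0.3, 3.0 and 30.0 µM, diluted from 12 mM ethanol stocks. Plates were incubated at 24 °C with a 12-h photoperiod, and A620 was read at 48 h. Mean percent growth inhibition was pooled from two experiments replicated in time.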

[8] = test system: Colletotrichum gloeosporioides; experiment: Antifungal activity against Colletotrichum gloeosporioides after 72 hr by 96-well microtiter based microdilution method; type: functional, organism-based; summary of the method: as §2
[9] = test system: Colletotrichum fragariae; experiment: Antifungal activity against Colletotrichum fragariae after 72 hr by 96-well microtiter based microdilution method; type: functional, organism-based; summary of the method: as §2
[10] = test system: Botrytis cinerea; experiment: Antifungal activity against Botryotinia fuckeliana after 72 hr by 96-well microtiter based microdilution method; type: functional, organism-based; summary of the method: as §2
[11] = test system: Fusarium oxysporum; experiment: Growth inhibition of Fusarium oxysporum at 3 uM after 48 hr by 96-well microtiter based microdilution method; type: functional; conditions: read-out: GI; summary of the method: as §4
[12] = test system: Phomopsis obscurans; experiment: Antifungal activity against Phomopsis obscurans after 72 hr by 96-well microtiter based microdilution method; type: functional, organism-based; conditions: Paraphomopsis obscurans; summary of the method: as §2
[13] = test system: Colletotrichum acutatum; experiment: Growth inhibition of Colletotrichum acutatum at 3 uM after 48 hr by 96-well microtiter based microdilution method; type: functional, organism-based; summary of the method: as §3
[14] = test system: Colletotrichum fragariae; experiment: Growth inhibition of Colletotrichum fragariae at 3 uM after 48 hr by 96-well microtiter based microdilution method; type: functional, organism-based; summary of the method: as §3
[15] = test system: Colletotrichum acutatum; experiment: Antifungal activity against Colletotrichum acutatum after 48 hr by 96-well microtiter based microdilution method; type: functional, organism-based; summary of the method: as §2
[16] = test system: Fusarium oxysporum; experiment: Antifungal activity against Fusarium oxysporum after 72 hr by 96-well microtiter based microdilution method; type: functional, organism-based; summary of the method: as §2
[17] = test system: Phomopsis viticola; experiment: Antifungal activity against Phomopsis viticola after 48 hr by 96-well microtiter based microdilution method
[18] = test system: Colletotrichum fragariae; experiment: Antifungal activity against Colletotrichum fragariae after 48 hr by 96-well microtiter based microdilution method; type: functional, organism-based; summary of the method: as §2
[19] = test system: Colletotrichum acutatum; experiment: Antifungal activity against Colletotrichum acutatum after 72 hr by 96-well microtiter based microdilution method; type: functional, organism-based; summary of the method: as §2
[20] = test system: Colletotrichum gloeosporioides; experiment: Antifungal activity against Colletotrichum gloeosporioides after 48 hr by 96-well microtiter based microdilution method; type: functional, organism-based; summary of the method: as §2
[21] = test system: Phomopsis obscurans; experiment: Antifungal activity against Phomopsis obscurans after 48 hr by 96-well microtiter based microdilution method; type: functional, organism-based; conditions: Paraphomopsis obscurans; summary of the method: as §2
[22] = test system: Fusarium oxysporum; experiment: Growth inhibition of Fusarium oxysporum at 30 uM after 48 hr by 96-well microtiter based microdilution method; type: functional; conditions: read-out: GI; summary of the method: as §1
[23] = test system: Colletotrichum gloeosporioides; experiment: Growth inhibition of Colletotrichum gloeosporioides at 30 uM after 48 hr by 96-well microtiter based microdilution method; type: functional; conditions: read-out: GI; summary of the method: as §1

OCCC#Cc1ccc(-c2cccs2)s1 was tested, and the “growth inhibition (GI)” value [1] was “Active” and the “growth inhibition (GI)” value [2] was “Active”.

c1csc(-c2ccc(-c3cccs3)s2)c1 [ALPHA-TERTHIENYL] was tested, and the “growth inhibition (GI)” value [1] was “Active”, the IC50 [3] was under 6.3 µM and the IC50 [4] was over 50 µM. For the same compound, the inhibition of growth at 3 µM [5] was 98%, the IC50 [6] was 5 µM and the inhibition of growth at 0.3 µM [7] was 25%. The IC50 [8] was under 1.6 µM, the IC50 [9] was 9 µM and the IC50 [10] was over 50 µM. The inhibition of growth at 3 µM [11] was 98%, the IC50 [12] was 9.6 µM and the “growth inhibition (GI)” value [13] was “Active”. The “growth inhibition (GI)” value [14] was “Active”, the “growth inhibition (GI)” value [2] was “Active” and the IC50 [15] was 3 µM. The IC50 [16] was over 50 µM, the IC50 [17] was under 6.3 µM and the IC50 [18] was 4.9 µM. For the same compound, the IC50 [19] was 5.3 µM, the IC50 [20] was under 1.6 µM and the IC50 [21] was 7.2 µM.

With C(#C[C@@H]1CC[C@@H]1C#Cc1ccc(-c2cccs2)s1)c1ccc(-c2cccs2)s1 the “growth inhibition (GI)” value [1] was “inactive” and the “growth inhibition (GI)” value [2] was “inactive”.

With C=CC#Cc1ccc(-c2cccs2)s1 the “growth inhibition (GI)” value [1] was “Active”, the IC50 [3] was 22 µM and the IC50 [4] was over 50 µM. The inhibition of growth at 30 µM [22] was 96%, the IC50 [6] was over 50 µM and the IC50 [8] was 10.2 µM. For the same compound, the IC50 [9] was 46 µM, the IC50 [10] was over 50 µM and the inhibition of growth at 30 µM [23] was 96%. For the same compound, the IC50 [12] was over 50 µM, the “growth inhibition (GI)” value [2] was “Active” and the IC50 [15] was 7.6 µM. The IC50 [16] was over 50 µM, the IC50 [17] was 19.5 µM and the IC50 [18] was 28 µM. It also gave an IC50 [19] of 28.5 µM, an IC50 [20] of 4.2 µM and an IC50 [21] of over 50 µM.

O=C1C2CC=CCC2C(=O)N1SC(Cl)(Cl)Cl (stereo not given) [CAPTAN] showed an IC50 [3] of 20 µM, an IC50 [4] of under 1.6 µM and an IC50 [6] of 2.2 µM. It also gave an IC50 [8] of under 1.6 µM, an IC50 [9] of 2.1 µM and an IC50 [10] of under 1.6 µM. For the same compound, the IC50 [12] was 3.9 µM, the IC50 [15] was under 1.6 µM and the IC50 [16] was 5.8 µM. For the same compound, the IC50 [17] was 18 µM, the IC50 [18] was under 1.6 µM and the IC50 [19] was 2.1 µM. It also gave an IC50 [20] of under 1.6 µM and an IC50 [21] of 2.4 µM.

C(#C[C@@H]1CC[C@H]1C#Cc1ccc(-c2cccs2)s1)c1ccc(-c2cccs2)s1 was tested, and the “growth inhibition (GI)” value [1] was “inactive” and the “growth inhibition (GI)” value [2] was “inactive”.

With CC(=O)OCC(C#Cc1ccc(-c2cccs2)s1)OC(C)=O (stereo not given) the “growth inhibition (GI)” value [1] was “inactive” and the “growth inhibition (GI)” value [2] was “inactive”.

CC#CC#Cc1ccc(C#CCCO)s1 was tested, and the “growth inhibition (GI)” value [1] was “Active”, the IC50 [3] was 4 µM and the IC50 [4] was 29.4 µM. The inhibition of growth at 30 µM [22] was 100%, the IC50 [6] was 9.5 µM and the IC50 [8] was 6 µM. The IC50 [9] was 12.5 µM, the IC50 [10] was 41 µM and the inhibition of growth at 30 µM [23] was 100%. For the same compound, the IC50 [12] was 13.5 µM, the “growth inhibition (GI)” value [2] was “Active” and the IC50 [15] was 3.5 µM. It also gave an IC50 [16] of 20 µM, an IC50 [17] of under 1.6 µM and an IC50 [18] of 4.4 µM. The IC50 [19] was 19.2 µM, the IC50 [20] was 2.6 µM and the IC50 [21] was 2.9 µM.

For CC(C)CC(=O)OCCC#Cc1ccc(-c2cccs2)s1, the “growth inhibition (GI)” value [1] was “inactive” and the “growth inhibition (GI)” value [2] was “inactive”.

CC#CC#Cc1ccc(C#CC(Cl)COC(C)=O)s1 (stereo not given) was tested, and the “growth inhibition (GI)” value [1] was “Active”, the inhibition of growth at 30 µM [22] was 82% and the inhibition of growth at 30 µM [23] was 81%. For the same compound, the “growth inhibition (GI)” value [2] was “Active”.
